Experiments:
[1] = test system: Rattus norvegicus; assay: Antihypertensive activity in spontaneously hypertensive rats (SHR) measured by percentage fall in arterial pressure (AP) at 25 mg/kg administered intraperitoneally at 1 h; assay type: functional, Artery; conditions: route intraperitoneal
Method in brief: (§1)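 Unanesthetized Okamoto-strain SHR, male and female, 8 weeks old, 300–350 g, systolic pressure ≥190 mmHg, heart rate 400–650 beats/min; five animals per dose. Given ip at 2.5 mL/kg, dissolved or suspended in normal saline or saline with 0.2% (carboxymethyl)cellulose and 1.0% Tween 80. Tail AP and CR recorded by mechanical transduction at set times; reported as percentage fall from control.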

[2] = test system: Rattus norvegicus; assay: Antihypertensive activity in spontaneously hypertensive rats (SHR) measured by percentage fall in cardiac rhythm (CR) at 25 mg/kg administered intraperitoneally at 3 h; assay type: functional, Heart; conditions: route intraperitoneal; method in brief: as §1
[3] = test system: Rattus norvegicus; assay: Antihypertensive activity in spontaneously hypertensive rats (SHR) measured by percentage fall in arterial pressure (AP) at 25 mg/kg administered intraperitoneally at 24 h;No significance; assay type: functional, organism-based; parameters: dose 25 mg/kg; conditions: Artery; method in brief: as §1
[4] = test system: Rattus norvegicus; assay: Antihypertensive activity in spontaneously hypertensive rats (SHR) measured by percentage fall in arterial pressure (AP) at 25 mg/kg administered intraperitoneally at 5 h; assay type: functional, Artery; conditions: route intraperitoneal; method in brief: as §1
[5] = test system: Rattus norvegicus; assay: Antihypertensive activity in spontaneously hypertensive rats (SHR) measured by percentage fall in arterial pressure (AP) at 25 mg/kg administered intraperitoneally at 3 h; assay type: functional, Artery; conditions: route intraperitoneal; method in brief: as §1
[6] = test system: Rattus norvegicus; assay: Antihypertensive activity in spontaneously hypertensive rats (SHR) measured by percentage fall in cardiac rhythm (CR) at 25 mg/kg administered intraperitoneally at 24 h;No significance; assay type: functional, organism-based; parameters: dose 25 mg/kg; conditions: Heart; method in brief: as §1
[7] = test system: Rattus norvegicus; assay: Antihypertensive activity in spontaneously hypertensive rats (SHR) measured by percentage fall in cardiac rhythm (CR) at 25 mg/kg administered intraperitoneally at 5 h; assay type: functional, Heart; conditions: route intraperitoneal
Method in brief: (§2)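 Conscious SHR (Okamoto strain), 8 weeks old, male and female, 300–350 g, systolic BP ≥190 mmHg, CR 400–650 beats/min. Given ip or po at 2.5 mL/kg in normal saline or saline with 0.2% (carboxymethyl)cellulose and 1.0% Tween 80. Tail AP and CR recorded by mechanical transduction at 1, 3, 5 and 24 h, five animals per dose. Effect expressed as % fall versus control.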

[8] = test system: Rattus norvegicus; assay: Antihypertensive activity in spontaneously hypertensive rats (SHR) measured by percentage fall in cardiac rhythm (CR) at 25 mg/kg administered intraperitoneally at 5 h;No significance; assay type: functional, organism-based; parameters: dose 25 mg/kg; conditions: Heart; method in brief: as §2
[9] = test system: Rattus norvegicus; assay: Antihypertensive activity in spontaneously hypertensive rats (SHR) measured by percentage fall in arterial pressure (AP) at 25 mg/kg administered intraperitoneally at 3 h;No significance; assay type: functional, organism-based; parameters: dose 25 mg/kg; conditions: Artery; method in brief: as §1
[10] = test system: Rattus norvegicus; assay: Antihypertensive activity in spontaneously hypertensive rats (SHR) measured by percentage fall in arterial pressure (AP) at 25 mg/kg administered intraperitoneally at 24 h; assay type: functional, Artery; conditions: route intraperitoneal; method in brief: as §1
[11] = test system: Rattus norvegicus; assay: Antihypertensive activity in spontaneously hypertensive rats (SHR) measured by percentage fall in cardiac rhythm (CR) at 25 mg/kg administered intraperitoneally at 3 h;No significance; assay type: functional, organism-based; parameters: dose 25 mg/kg; conditions: Heart; method in brief: as §2
[12] = test system: Rattus norvegicus; assay: Antihypertensive activity in spontaneously hypertensive rats (SHR) measured by percentage fall in cardiac rhythm (CR) at 25 mg/kg administered intraperitoneally at 1 h; assay type: functional, Heart; conditions: route intraperitoneal; method in brief: as §1
[13] = test system: Rattus norvegicus; assay: Percent fall in systolic blood pressure, directly measured on carotid (iv on the jugular vein) of spontaneously hypertensive rats at 1 mg/kg after 45 minutes; assay type: functional, Artery
Method in brief: (§3)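 Anesthetized (sodium pentobarbital, 70 mg/kg) male and female Okamoto SHR, 8 weeks old, 300–350 g. Given iv into the jugular vein in normal saline. Arterial pressure and cardiac rhythm are recorded directly from the carotid by polygraph at set times after dosing. Each is expressed as percent change from the pre-dose control value.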

[14] = test system: Rattus norvegicus; assay: Percent fall in systolic blood pressure, directly measured on carotid (iv on the jugular vein) of spontaneously hypertensive rats at 1 mg/kg after 75 minutes; assay type: functional, Artery; method in brief: as §3
[15] = test system: Rattus norvegicus; assay: Percent fall in systolic blood pressure, directly measured on carotid (iv on the jugular vein) of spontaneously hypertensive rats at 1 mg/kg after 90 minutes; assay type: functional, Artery; method in brief: as §3
[16] = test system: Rattus norvegicus; assay: Percent fall in systolic blood pressure, directly measured on carotid (iv on the jugular vein) of spontaneously hypertensive rats at 1 mg/kg after 10 minutes; assay type: functional, Artery; method in brief: as §3
[17] = test system: Rattus norvegicus; assay: Percent fall in systolic blood pressure, directly measured on carotid (iv on the jugular vein) of spontaneously hypertensive rats at 1 mg/kg after 5 minutes; assay type: functional, Artery; method in brief: as §3
[18] = test system: Rattus norvegicus; assay: Percent fall in systolic blood pressure, directly measured on carotid (iv on the jugular vein) of spontaneously hypertensive rats at 1 mg/kg after 30 minutes; assay type: functional, Artery; method in brief: as §3
[19] = test system: Rattus norvegicus; assay: Percent fall in systolic blood pressure, directly measured on carotid (iv on the jugular vein) of spontaneously hypertensive rats at 1 mg/kg after 60 minutes; assay type: functional, Artery; method in brief: as §3
[20] = test system: Rattus norvegicus; assay: Percent fall in systolic blood pressure, directly measured on carotid (iv on the jugular vein) of spontaneously hypertensive rats at 1 mg/kg after 15 minutes; assay type: functional, Artery; method in brief: as §3
[21] = species: Homo sapiens; assay: In vitro inhibition of platelet aggregation induced by […] (PRP incubated for 5 minutes at 37 degree C) at 10e-5 M; No significance; assay type: functional
[22] = species: Homo sapiens; assay: In vitro inhibition of platelet aggregation induced by AA (PRP incubated for 60 minutes at 37 degree C) at 10e-5 M; No significance; assay type: functional
Method in brief: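 Human venous blood anticoagulated with 3.8% sodium citrate (1:9). PRP from centrifugation at 800 rpm for 10 min at room temperature. Count adjusted with PPP to […]. Compound in saline with 10% ethylene glycol is added to PRP and incubated at 37 °C before the agonist. Agonists: ADP 2×10^-5 M, AA 0.6 mM, PGH2 2.8 μM, adrenaline 0.6 μM. Born absorbance aggregometry; n = 5.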

[23] = test system: Rattus norvegicus; assay: Antihypertensive activity in spontaneously hypertensive rats (SHR) measured by percentage fall in cardiac rhythm (CR) at 25 mg/kg administered intraperitoneally at 1 h;No significance; assay type: functional, organism-based; parameters: dose 25 mg/kg; conditions: Heart; method in brief: as §1
[24] = test system: Rattus norvegicus; assay: Antihypertensive activity in spontaneously hypertensive rats (SHR) measured by percentage fall in arterial pressure (AP) at 25 mg/kg administered intraperitoneally at 5 h;No significance; assay type: functional, organism-based; parameters: dose 25 mg/kg; conditions: Artery; method in brief: as §1
[25] = test system: Rattus norvegicus; assay: Antihypertensive activity in spontaneously hypertensive rats (SHR) measured by percentage fall in arterial pressure (AP) at 25 mg/kg administered intraperitoneally at 1 h;No significance; assay type: functional, organism-based; parameters: dose 25 mg/kg; conditions: Artery; method in brief: as §1
[26] = test system: Rattus norvegicus; assay: Antihypertensive activity in spontaneously hypertensive rats (SHR) measured by percentage fall in cardiac rhythm (CR) at 25 mg/kg administered perorally at 3 h; assay type: functional, Heart; conditions: route oral; method in brief: as §2
[27] = test system: Rattus norvegicus; assay: Antihypertensive activity in spontaneously hypertensive rats (SHR) measured by percentage fall in arterial pressure (AP) at 5 mg/kg administered intraperitoneally at 24 h; assay type: functional, Artery; conditions: route intraperitoneal; method in brief: as §1
[28] = test system: Rattus norvegicus; assay: Antihypertensive activity in spontaneously hypertensive rats (SHR) measured by percentage fall in arterial pressure (AP) at 25 mg/kg administered perorally at 24 h; assay type: functional, Artery; conditions: route oral
Method in brief: (§4)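 Oral dosing at 2.5 mL/kg to unanesthetized male and female Okamoto-strain SHR (8 weeks old, 300–350 g, systolic pressure ≥190 mmHg, heart rate 400–650 beats/min), five per dose. Vehicle was normal saline or saline with 0.2% (carboxymethyl)cellulose and 1.0% Tween 80. AP measured on the tail by mechanical transduction at set times; expressed as percentage fall from control.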

[29] = test system: Rattus norvegicus; assay: Antihypertensive activity in spontaneously hypertensive rats (SHR) measured by percentage fall in arterial pressure (AP) at 5 mg/kg administered intraperitoneally at 5 h; assay type: functional, Artery; conditions: route intraperitoneal; method in brief: as §1
[30] = test system: Rattus norvegicus; assay: Antihypertensive activity in spontaneously hypertensive rats (SHR) measured by percentage fall in cardiac rhythm (CR) at 1 mg/kg administered intraperitoneally at 3 h; assay type: functional, Heart; conditions: route intraperitoneal; method in brief: as §1
[31] = test system: Rattus norvegicus; assay: Antihypertensive activity in spontaneously hypertensive rats (SHR) measured by percentage fall in cardiac rhythm (CR) at 1 mg/kg administered intraperitoneally at 5 h; assay type: functional, Heart; conditions: route intraperitoneal; method in brief: as §1
[32] = test system: Rattus norvegicus; assay: Antihypertensive activity in spontaneously hypertensive rats (SHR) measured by percentage fall in arterial pressure (AP) at 25 mg/kg administered perorally at 3 h; assay type: functional, Artery; conditions: route oral; method in brief: as §4
[33] = test system: Rattus norvegicus; assay: Antihypertensive activity in spontaneously hypertensive rats (SHR) measured by percentage fall in arterial pressure (AP) at 5 mg/kg administered intraperitoneally at 3 h; assay type: functional, Artery; conditions: route intraperitoneal; method in brief: as §1
[34] = test system: Rattus norvegicus; assay: Antihypertensive activity in spontaneously hypertensive rats (SHR) measured by percentage fall in cardiac rhythm (CR) at 25 mg/kg administered intraperitoneally at 24 h; assay type: functional, Heart; conditions: route intraperitoneal; method in brief: as §1
[35] = test system: Rattus norvegicus; assay: Antihypertensive activity in spontaneously hypertensive rats (SHR) measured by percentage fall in cardiac rhythm (CR) at 5 mg/kg administered intraperitoneally at 3 h; assay type: functional, Heart; conditions: route intraperitoneal; method in brief: as §2
[36] = test system: Rattus norvegicus; assay: Antihypertensive activity in spontaneously hypertensive rats (SHR) measured by percentage fall in arterial pressure (AP) at 25 mg/kg administered perorally at 5 h; assay type: functional, Artery; conditions: route oral; method in brief: as §4
[37] = test system: Rattus norvegicus; assay: Antihypertensive activity in spontaneously hypertensive rats (SHR) measured by percentage fall in cardiac rhythm (CR) at 1 mg/kg administered intraperitoneally at 24 h; assay type: functional, Heart; conditions: route intraperitoneal; method in brief: as §1

Row | SMILES | Decrease in AP [1] [%] | Decrease in CR [2] [%] | Decrease in AP [3] | Decrease in AP [4] [%] | Decrease in AP [5] [%] | Decrease in CR [6] | Decrease in CR [7] [%] | Decrease in CR [8] | Decrease in AP [10] [%] | also measured
1 | COc1ccc2c(c1)cc1c(NN)nncn12.Cl | 9 |  |  |  |  |  |  |  |  | 
2 | COc1ccc2[nH]c3c(cnn4c(C)nnc34)c2c1 |  | -5 | No significant values | 8 | 10 | No significant values | 7 |  |  | 
3 | COc1ccc2[nH]c3c(cnn4cnnc34)c2c1 |  | 10 | No significant values | 11 |  | No significant values |  | No significant values |  | Decrease in AP [9]: No significant values
4 | COc1ccc2[nH]c3c(cnn4nnnc34)c2c1 |  |  |  | 8 | 12 | No significant values |  | No significant values | 6 | Decrease in CR [11]: No significant values
5 | CCOc1ccc2[nH]c3c(NN)nncc3c2c1 | 29 | -11 |  | 24 | 28 |  | -9 |  | 5 | Decrease in CR [12]: -20%
6 | NNc1[nH]ncc2c3cc(O)ccc3nc1-2 |  |  |  |  |  |  |  |  |  | Decrease in blood pressure [13]: 56%; Decrease in blood pressure [14]: 56%; Decrease in blood pressure [15]: 56%; Decrease in blood pressure [16]: 44%; Decrease in blood pressure [17]: 33%; Decrease in blood pressure [18]: 56%; Decrease in blood pressure [19]: 67%; Decrease in blood pressure [20]: 60%
7 | COc1ccc2c(c1)cc1c(NN)nncn12 |  |  | No significant values |  |  | No significant values |  | No significant values |  | inhibition [21]: No significant values; inhibition [22]: No significant values; Decrease in AP [9]: No significant values; Decrease in CR [11]: No significant values; Decrease in CR [23]: No significant values; Decrease in AP [24]: No significant values; Decrease in AP [25]: No significant values
8 | NNc1[nH]ncc2c3cc(OCc4ccccc4)ccc3nc1-2 |  | 15 |  | 13 | 12 |  | 20 |  | 7 | Decrease in CR [26]: 21%; Decrease in AP [27]: 7%; Decrease in AP [28]: 5%; Decrease in AP [29]: 13%; Decrease in CR [30]: 8%; Decrease in CR [31]: 6%; Decrease in AP [32]: 6%; Decrease in AP [33]: 5%; Decrease in CR [34]: 7%; Decrease in CR [35]: 16%; Decrease in AP [36]: 10%; Decrease in CR [37]: 9%
9 | COc1ccc2[nH]c3c(NN)nncc3c2c1 | 17 | -8 |  | 30 | 32 |  | -10 |  | 5 | Decrease in CR [12]: -8%

Reference: ChEMBL document CHEMBL1123757, “Selective thromboxane synthetase inhibitors and antihypertensive agents. New derivatives of 4-hydrazino-5H-pyridazino[4,5-b]indole, 4-hydrazinopyridazino[4,5-a]indole, and related compounds” (J Med Chem, 1987)
